The results in this text go back to ChEMBL document CHEMBL1138297, “Design, synthesis, and multivariate quantitative structure-activity relationship of salicylanilides--potent inhibitors of type III secretion in Yersinia” (J Med Chem, 2007).

Calls of active or inactive are those of the source. No cut-off for these calls is given here.

Assay [1] deals with Yersinia pseudotuberculosis. As to the kind of experiment: Effect on T3S in Yersinia pseudotuberculosis 3 pIB29 assessed as inhibition of light emission at 10 uM by luciferase reporter gene assay. A digest of the protocol: (§1)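 YPIII pIB29 (yopE-luxAB) reporter strain grown overnight at ambient temperature in BHI with 5 mM EGTA and 20 mM MgCl2 to deplete calcium. Culture adjusted to OD600 0.15-0.25 and added to compounds in DMSO (final ≤1%). Incubated 1 h at ambient temperature with shaking, then 2 h at 37 °C. Decanal substrate added and luminescence read at once. Triplicates; repeated on ≥2 occasions.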

Assay [2] has as its system Yersinia pseudotuberculosis. Description: Effect on T3S in Yersinia pseudotuberculosis 3 pIB29 assessed as inhibition of light emission at 100 uM by luciferase reporter gene assay. The method, boiled down: as §1
Assay [3] deals with Yersinia pseudotuberculosis. Description: Effect on T3S in Yersinia pseudotuberculosis 3 pIB29 assessed as inhibition of light emission at 50 uM by luciferase reporter gene assay. The method, boiled down: as §1
On the technique in general: In a reporter assay the amount or activity of a reporter protein is the signal.

The subject of assay [4] is Yersinia pseudotuberculosis. Description: Effect on T3S in Yersinia pseudotuberculosis 3 pIB29 assessed as inhibition of light emission at 20 uM by luciferase reporter gene assay. A digest of the protocol: as §1
Assay [5] concerns Yersinia pseudotuberculosis. As to the kind of experiment: Effect on T3S in Yersinia pseudotuberculosis 3 pIB29 assessed as inhibition of light emission at 5 uM by luciferase reporter gene assay. A digest of the protocol:
as §1

In assay [6] the test system is Yersinia pseudotuberculosis. Description: Effect on T3S in Yersinia pseudotuberculosis 3 pIB29 assessed as inhibition of light emission at 2 uM by luciferase reporter gene assay. A digest of the protocol: as §1
For assay [7], the system named is Yersinia pseudotuberculosis. Description: Effect on T3S in Yersinia pseudotuberculosis 3 pIB29 assessed as inhibition of light emission at 1 uM by luciferase reporter gene assay. The method, boiled down:
as §1

Assay [8] deals with Yersinia pseudotuberculosis. Description: Effect on T3S in Yersinia pseudotuberculosis 3 pIB29 assessed as inhibition of light emission at 0.5 uM by luciferase reporter gene assay. A digest of the protocol: as §1

In general, inhibition refers to the drop in the measured response relative to a control, in per cent.

As for `CC(=O)Oc1c(I)cc(I)cc1C(=O)Nc1ccc(F)cc1`, the inhibition in assay [1] came out at 60%; in assay [2], 93%; in assay [3], 86%; in assay [4], 76%; in assay [5], 31%; in assay [6], 15%. The figures for the inhibition in assay [7] and in assay [8] were 6% and 12%, respectively.

For `O=C(Nc1ccc(SC(F)(F)F)cc1)c1cccc(Cl)c1O`, the inhibition is 61% in assay [1]; 100% in assay [2]; 99% in assay [3]; 81% in assay [4]; 38% in assay [5]; 13% in assay [6]. In addition, the values for the inhibition in assay [7] and in assay [8] were 3% and -2%, respectively.

For `CC(=O)Oc1ccc(I)cc1C(=O)Nc1ccc(Cl)cc1`, the inhibition in assay [1] is 99%; in assay [2], 100%; in assay [3], 100%; in assay [4], 100%; in assay [5] it was 99%; in assay [6], 92%. The values for the inhibition in assay [7] and in assay [8] were 73% and 58%, respectively.

As to `O=C(Nc1ccc(Br)cc1)c1cccc(Cl)c1O`, the inhibition turned out to be 24% in assay [1]; 100% in assay [2]; 96% in assay [3]; 62% in assay [4]; 12% in assay [5]; 12% in assay [6]. Also, the inhibition is 6% in assay [7] and 5% in assay [8].

Consider `CC(=O)Oc1ccccc1C(=O)Nc1ccc(Cl)cc1`, for which the inhibition came to 23% in assay [1], 99% in assay [2], 92% in assay [3] and 44% in assay [4].

Turning to `Cc1cc(NC(=O)c2cc(Cl)ccc2O)ccc1Cl`, the inhibition in assay [1] was determined as 61%; in assay [2], 75%; in assay [3], 56%; in assay [4], 85%; in assay [5] it was 85%; in assay [6], 62%. Also, the inhibition is 50% in assay [7] and 15% in assay [8].

For the compound `COc1cc(Cl)c(C)cc1NC(=O)c1cc(I)cc(I)c1OC(C)=O`, the inhibition in assay [1] is 11%; in assay [2] it was 50%; in assay [3] it was 35%; in assay [4], 19%.

For `O=C(Nc1ccc(Cl)cc1)c1ccccc1O`, the inhibition in assay [1] came out at 14%; in assay [2], 100%; in assay [3], 99%; in assay [4], 64%.

Consider `Cc1cc(C)cc(NC(=O)c2c(O)c(Cl)cc(Cl)c2Cl)c1`, for which the inhibition in assay [1] worked out at 21%; in assay [2], 52%; in assay [3] it was 46%; in assay [4], 24%.

As for `COc1cc(Cl)c(C)cc1NC(=O)c1cc(I)cc(I)c1O`, the inhibition worked out at 35% in assay [1], 67% in assay [2], 57% in assay [3] and 55% in assay [4].

As to `O=C(Nc1ccc(SC(F)(F)F)cc1)c1cc2cc(Br)ccc2c(Br)c1O`, the inhibition in assay [1] is 41%; in assay [2], 63%; in assay [3], 63%; in assay [4] it was 55%.

Regarding `CC(=O)Oc1c(C(=O)Nc2ccc(SC(F)(F)F)cc2)cc2cc(Br)ccc2c1Br`, the inhibition in assay [1] was 9%; in assay [2], -3%; in assay [3], 4%; in assay [4], 10%.

Turning to `CC(C)(C)c1ccc(NC(=O)c2cc(F)ccc2O)cc1`, the inhibition in assay [1] was determined as 13%; in assay [2], 8%; in assay [3], 13%; in assay [4] it was 12%.

On to `CC(=O)Oc1c(I)cc(I)cc1C(=O)Nc1ccc(C(C)(C)C)cc1`, for which the inhibition in assay [1] came out at 17%; in assay [2], 2%; in assay [3] it was 17%; in assay [4], 20%.

For the compound `CCCCCCCc1ccc(NC(=O)c2cc(I)cc(I)c2OC(C)=O)cc1`, the inhibition in assay [1] was 19%; in assay [2], 5%; in assay [3], 17%; in assay [4], 19%.

In the case of `O=C(Nc1ccc(F)cc1)c1c(O)c(Cl)cc(Cl)c1Cl`, the inhibition in assay [1] was 19%; in assay [2] it was 45%; in assay [3] it was 32%; in assay [4], 19%.

For `COc1cc(Cl)c(C)cc1NC(=O)c1cc(C)ccc1O`, the result in assay [1] and in assay [4] was inactive. In addition, the inhibition in assay [2] is -1%; in assay [3] it was 16%.

As to `CC(=O)Oc1cc(C)ccc1C(=O)Nc1ccccc1F`, the inhibition in assay [1] is 0%; in assay [2] it was 95%; in assay [3] it was 53%; in assay [4], 8%.

Take `CC(=O)Oc1c(I)cc(I)cc1C(=O)Nc1ccccc1`: the inhibition was determined as 30% in assay [1], 94% in assay [2], 75% in assay [3] and 48% in assay [4].

For the compound `CC(C)(C)c1cc(NC(=O)c2cc(Br)ccc2O)cc(C(C)(C)C)c1`, the inhibition was 12% in assay [1], 0% in assay [2], -4% in assay [3] and 9% in assay [4].

In the case of `O=C(Nc1ccccc1F)c1cc(Br)cc(Br)c1O`, the inhibition in assay [1] was determined as 14%; in assay [2], 78%; in assay [3], 64%; in assay [4], 29%.

Take `COc1cc(Cl)c(C)cc1NC(=O)c1cc(C)ccc1OC(C)=O`: the result in assay [1] and in assay [4] was inactive. Besides, the inhibition in assay [3] was -2%.

As for `CC(=O)Oc1ccc(F)cc1C(=O)Nc1ccc(C(C)(C)C)cc1`, the inhibition in assay [1] came out at 37%; in assay [2], 22%; in assay [3], 22%; in assay [4], 37%.

Consider `CC(=O)Oc1c(Cl)cc(Cl)c(Cl)c1C(=O)Nc1ccc(C(C)(C)C)cc1`, for which the inhibition in assay [1] was 4%; in assay [2] it was 12%; in assay [3], 19%; in assay [4] it was 7%.

Take `CC(=O)Oc1c(Cl)cc(Cl)c(Cl)c1C(=O)Nc1ccccc1`: the result in assay [1] and in assay [4] was inactive. The inhibition was 10% in assay [2] and 12% in assay [3].

Turning to `CC(C)(C)c1ccc(NC(=O)c2c(O)c(Cl)cc(Cl)c2Cl)cc1`, the inhibition in assay [1] turned out to be 27%; in assay [2], 34%; in assay [3], 23%; in assay [4] it was 28%.

Turning to `O=C(Nc1ccc(Cl)cc1)c1cc(F)cc(F)c1`, the result in assay [1], in assay [2], in assay [3] and in assay [4] was inactive.

Take `CC(C)(C)c1ccc(NC(=O)c2cc(I)cc(I)c2O)cc1`: the inhibition in assay [1] turned out to be 33%; in assay [2] it was 42%; in assay [3] it was 41%; in assay [4], 40%.

Consider `CCCCCCCc1ccc(NC(=O)c2cc(I)cc(I)c2O)cc1`, for which the inhibition was 30% in assay [1], 3% in assay [2], 22% in assay [3] and 27% in assay [4].

Take `CC(=O)Oc1ccc(Br)cc1C(=O)Nc1cc(C(C)(C)C)cc(C(C)(C)C)c1`: the outcome in assay [1] and in assay [4] was inactive. For the same compound, the inhibition in assay [2] worked out at 0%; in assay [3], 15%.

Consider `Cc1ccc(C(=O)Nc2ccccc2F)c(O)c1`, for which the inhibition was 23% in assay [1], 34% in assay [2], 35% in assay [3] and 21% in assay [4].

Regarding `COc1cc(Cl)c(C)cc1NC(=O)c1cccc(C(C)C)c1O`, the inhibition in assay [1] was 23%; in assay [2] it was 5%; in assay [3], 19%; in assay [4] it was 25%.

`O=C(Nc1ccccc1)c1c(O)c(Cl)cc(Cl)c1Cl`: the inhibition was determined as 22% in assay [1], 31% in assay [2], 23% in assay [3] and 21% in assay [4].

Consider `CC(=O)Oc1c(Cl)cc(Cl)c(Cl)c1C(=O)Nc1ccc(F)cc1`, for which the inhibition in assay [1] is 19%; in assay [2], 54%; in assay [3], 32%; in assay [4], 23%.

Regarding `COc1cc(Cl)c(C)cc1NC(=O)c1cccc(C(C)C)c1OC(C)=O`, the inhibition in assay [1] is 10%; in assay [2] it was -1%; in assay [3] it was 4%; in assay [4], 8%.

In the case of `O=C(Nc1ccccc1)c1cc(I)cc(I)c1O`, the inhibition was determined as 32% in assay [1], 99% in assay [2], 87% in assay [3] and 51% in assay [4].

Turning to `CC(=O)Oc1c(Br)cc(Br)cc1C(=O)Nc1ccccc1F`, the inhibition in assay [1] turned out to be 6%; in assay [2] it was 83%; in assay [3], 61%; in assay [4], 15%.

Take `CC(=O)Oc1c(Cl)cc(Cl)c(Cl)c1C(=O)Nc1cc(C)cc(C)c1`: the inhibition was found to be 6% in assay [1], 20% in assay [2], 5% in assay [3] and 6% in assay [4].
